Measurements: ChEMBL document CHEMBL4177770, “Discovery of MK-6169, a Potent Pan-Genotype Hepatitis C Virus NS5A Inhibitor with Optimized Activity against Common Resistance-Associated Substitutions” (J Med Chem, 2018)
Where a chain is given by its changes, count along the chain named.

Columns and labels:
[1] = system: T1, Nonstructural protein 5A (Hepatitis C virus), Q5L478 [Y93H]; test: Inhibition of NS5A Y93H mutant in HCV genotype 1a infected in HuH7 replicon cells assessed as decrease in viral replication after 3 days by RT-PCR method; assay type: cell-based; conditions: Hepatitis C virus subtype 1a
T1 sequence (whole entry): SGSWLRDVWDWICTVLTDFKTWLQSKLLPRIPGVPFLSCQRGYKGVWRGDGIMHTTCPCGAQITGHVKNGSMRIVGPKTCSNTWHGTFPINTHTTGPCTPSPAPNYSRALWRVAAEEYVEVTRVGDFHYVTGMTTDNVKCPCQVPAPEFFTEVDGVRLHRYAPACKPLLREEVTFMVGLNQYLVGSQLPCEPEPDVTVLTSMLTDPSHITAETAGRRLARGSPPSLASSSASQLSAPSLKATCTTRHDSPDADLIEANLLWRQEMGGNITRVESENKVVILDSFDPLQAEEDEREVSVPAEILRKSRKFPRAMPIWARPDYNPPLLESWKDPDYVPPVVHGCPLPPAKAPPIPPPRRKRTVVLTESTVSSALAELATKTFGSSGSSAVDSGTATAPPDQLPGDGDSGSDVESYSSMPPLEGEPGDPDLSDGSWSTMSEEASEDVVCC

[2] = molecular target: T2, Nonstructural protein 5A (Hepatitis C virus) (UniProt Q5L478); test: Inhibition of NS5A in HCV genotype 3a infected in HuH7 replicon cells assessed as decrease in viral replication after 3 days by RT-PCR method; assay type: cell-based; conditions: Hepatitis C virus subtype 3a
T2 sequence (whole entry): T1 sequence (whole entry) with H93Y

[3] = AUC in Wistar Han rat at 10 mg/kg, po by LC/MS method; assay type: ADME, organism-based; conditions: in vivo
Summary of the method: (§1)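 Male Wistar Han rats, two per dosing group, dosed orally at 10 mg/kg in 10% TWEEN. Plasma was separated from collected blood by centrifugation and analysed by LC/MS.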

[4] = Cmax in Wistar Han rat at 10 mg/kg, po by LC/MS method; assay type: ADME, organism-based; design: dose 10 mg/kg, route oral; conditions: in vivo; summary of the method: as §1
[5] = molecular target: T2, Nonstructural protein 5A (Hepatitis C virus); test: Inhibition of NS5A L31V mutant in HCV genotype 1a infected in HuH7 replicon cells assessed as decrease in viral replication after 3 days by RT-PCR method; assay type: cell-based; conditions: Hepatitis C virus subtype 1a
[6] = molecular target: T2, Nonstructural protein 5A (Hepatitis C virus); test: Inhibition of NS5A in HCV genotype 4a infected in HuH7 replicon cells assessed as decrease in viral replication after 3 days by RT-PCR method; assay type: cell-based; conditions: Hepatitis C virus subtype 4a
[7] = molecular target: T2, Nonstructural protein 5A (Hepatitis C virus); test: Inhibition of NS5A in HCV genotype 1b infected in HuH7 replicon cells assessed as decrease in viral replication after 3 days by RT-PCR method; assay type: cell-based; conditions: Hepatitis C virus subtype 1b
[8] = Half life in Wistar Han rat at 2 mg/kg, iv by LC/MS method; assay type: ADME, organism-based; conditions: in vivo
Summary of the method: (§2)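 Male Wistar Han rats, two per group, dosed IV at 2 mg/kg in 60% PEG200. Plasma was obtained by centrifuging the blood, and compound concentrations were measured by LC/MS.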

[9] = molecular target: T2, Nonstructural protein 5A (Hepatitis C virus); test: Inhibition of NS5A in HCV genotype 1a infected in HuH7 replicon cells assessed as decrease in viral replication after 3 days by RT-PCR method; assay type: cell-based; conditions: Hepatitis C virus subtype 1a
[10] = Clearance in Wistar Han rat at 2 mg/kg, iv by LC/MS method; assay type: ADME, organism-based; conditions: in vivo; summary of the method: as §2
[11] = molecular target: T2, Nonstructural protein 5A (Hepatitis C virus); test: Inhibition of NS5A L31M mutant in HCV genotype 2b infected in HuH7 replicon cells assessed as decrease in viral replication after 3 days by RT-PCR method; assay type: cell-based; conditions: Hepatitis C virus subtype 2b
[12] = Drug level in Wistar Han rat at 10 mg/kg, po measured at 24 hrs by LC/MS method; assay type: ADME, organism-based; conditions: in vivo, read-out: Drug uptake; summary of the method: as §1
[13] = Oral bioavailability in Wistar Han rat at 10 mg/kg by LC/MS method; assay type: ADME, organism-based; conditions: in vivo; summary of the method: as §1

Structure (SMILES)	EC90 [1]	EC90 [2]	AUC [3]	Cmax [4]	EC90 [5]	EC90 [6]	EC90 [7]	half-life [8]	EC90 [9]	clearance [10]	EC90 [11]	concentration at 24 h [12]	bioavailability [13]
COC(=O)N[C@H](C(=O)N1CCC[C@H]1c1ncc(-c2cc(F)c3c(c2)O[C@@H](c2cnc(C4CC4)s2)n2c-3cc3cc(-c4cnc([C@@H]5CCCN5C(=O)[C@@H](NC(=O)OC)[C@@H]5CCOC(C)(C)C5)[nH]4)ccc32)[nH]1)C(C)C	29 pM	15 pM	0.51 µM·h	60 nM	6 pM	7 pM	6 pM	4 h	6 pM	9 mL/min/kg	15 pM	4 nM	2.8%
CCc1ncc([C@@H]2Oc3cc(-c4cnc([C@@H]5CCCN5C(=O)[C@@H](NC(=O)OC)C(C)C)[nH]4)cc(F)c3-c3cc4cc(-c5cnc([C@@H]6CCCN6C(=O)[C@@H](NC(=O)OC)[C@@H]6CCOC(C)(C)C6)[nH]5)ccc4n32)s1	17 pM	6 pM	0.05 µM·h	10 nM	5 pM	4 pM	5 pM	5.3 h	6 pM	29 mL/min/kg	41 pM	1 nM	0.8%
COC(=O)N[C@H](C(=O)N1CCC[C@H]1c1ncc(-c2cc(F)c3c(c2)O[C@@H](c2ccc(C(C)C)s2)n2c-3cc3cc(-c4cnc([C@@H]5CCCN5C(=O)[C@@H](NC(=O)OC)[C@@H]5CCOC(C)(C)C5)[nH]4)ccc32)[nH]1)C(C)C	36 pM	6 pM	0.8 µM·h	100 nM	4 pM	6 pM	5 pM	9.6 h	4 pM	5 mL/min/kg	38 pM	4 nM	2.7%
CCc1ccc([C@@H]2Oc3cc(-c4cnc([C@@H]5CCCN5C(=O)[C@@H](NC(=O)OC)C(C)C)[nH]4)cc(F)c3-c3cc4cc(-c5cnc([C@@H]6CCCN6C(=O)[C@@H](NC(=O)OC)[C@@H]6CCOC(C)(C)C6)[nH]5)ccc4n32)s1	38 pM	9 pM	0.78 µM·h	110 nM	3 pM	7 pM	6 pM	5.2 h	5 pM	8 mL/min/kg	28 pM	4 nM	3.5%
COC(=O)N[C@H](C(=O)N1CCC[C@H]1c1ncc(-c2cc(F)c3c(c2)O[C@@H](c2ccc(C4CC4)s2)n2c-3cc3cc(-c4cnc([C@@H]5CCCN5C(=O)[C@@H](NC(=O)OC)C5CC(C)(C)OC(C)(C)C5)[nH]4)ccc32)[nH]1)C(C)C	47 pM	7 pM	0.7 µM·h	76 nM	4 pM	4 pM	2 pM	7.7 h	4 pM	7 mL/min/kg	73 pM	5 nM	3.1%
COC(=O)N[C@H](C(=O)N1CCC[C@H]1c1ncc(-c2cc(F)c3c(c2)O[C@@H](c2ccc(C4CC4)s2)n2c-3cc3cc(-c4cnc([C@@H]5CCCN5C(=O)[C@@H](NC(=O)OC)C5CCO[C@@H](C)C5)[nH]4)ccc32)[nH]1)C(C)C (stereo partly drawn)	13 pM	8 pM	0.19 µM·h	21 nM	2 pM	7 pM	7 pM	5.5 h	5 pM	11 mL/min/kg	23 pM	1 nM	1.3%
